From ChEMBL document CHEMBL1124521, “Effect of structural modifications in the C7-C11 region of the retinoid skeleton on biological activity in a series of aromatic retinoids” (1989)

How the values were obtained:
[1] = molecular target: Ornithine decarboxylase (Mus musculus) (UniProt P00860); test: Inhibitory effect of compound on the induction of ornithine decarboxylase in CD-1 mouse.
[2] = molecular target: Cellular retinoic acid-binding protein 1 (Gallus gallus) (UniProt P40220); test: Concentration of compound required to inhibit binding of 2.5 uM [3H]all-trans-retinoic acid by 50% in chick
Chain of Cellular retinoic acid-binding protein 1 (Gallus gallus) (P40220 whole entry): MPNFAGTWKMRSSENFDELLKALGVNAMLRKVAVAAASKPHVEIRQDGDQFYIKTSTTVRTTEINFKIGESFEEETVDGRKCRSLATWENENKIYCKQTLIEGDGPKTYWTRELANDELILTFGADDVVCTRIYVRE
Method in brief: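 Chick embryo skin CRABP (12–13-day), with albumin removed on Affi-Gel Blue. Eluates (1 mg protein/0.4 mL) were incubated with saturable [³H]-all-trans-retinoic acid ± 1-, 5-, 10- or 25-fold molar excess of unlabeled retinoid. Free ligand was removed with dextran-coated charcoal, followed by filtration and counting of bound radioactivity. Nonspecific binding was defined with 25-fold excess of retinoic acid. ID50 from semilog plots.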

[3] = species: Oryctolagus cuniculus; test: Percentage inhibition of cholesterol-3-sulfate activity in rabbit at 0.1 nM.; type: functional
Method in brief: (§1)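 Rabbit tracheal epithelial cells in supplemented Ham's F12, given retinoid (0.1 or 10 nM) in Me₂SO from day 5 for 5 days. Cells were labeled 22 h with 25 μCi/mL Na₂³⁵SO₄, trypsinized, and extracted with CHCl₃/MeOH. Inhibition of ³⁵SO₄ incorporation into cholesterol 3-sulfate was measured relative to control.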

[4] = species: Oryctolagus cuniculus; test: cross-linked envelope inhibition assay was performed at 10 nM compound concentration; type: functional; set-up: scale not given: the % may be the effect or the level left
Method in brief: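 Rabbit tracheal epithelial cells exposed to 1 × 10⁻⁸ M retinoid from day 6 of culture. Cross-linked envelope formation was determined on day 12, in triplicate.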

[5] = system: F9; test: Ability to displace [3H]all-trans-retinoic acid from F9 embryonal carcinoma cells, was assessed in a F9 laminin release assay; type: functional; conditions: Mus musculus, F9, 96 h; read-out: ED50 (the source's name)
[6] = species: Oryctolagus cuniculus; test: Percentage inhibition of cholesterol-3-sulfate activity rabbit at 10 nM.; type: functional; set-up: scale not given: the % may be the effect or the level left
Method in brief: as §1

[7] = system: F9; test: Ability to displace 3 uM retinoid and [3H]all-trans-retinoic acid in F9 embryonal carcinoma cells using F9 Plasminogen Activator releasing assay; type: functional; conditions: Mus musculus, F9, 4 days; read-out: ED50 (the source's name)
[8] = species: Oryctolagus cuniculus; test: Percentage inhibition of Transglutaminase activity in rabbit at 0.1 nM.; set-up: scale not given: the % may be the effect or the level left
Method in brief: (§2)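 Rabbit tracheal epithelial cells on fibronectin/BSA/vitrogen-coated dishes in supplemented Ham's F12, treated with retinoid in Me₂SO from day 5 for 5 days. Cells were sonicated in PBS with 10 mM dithiothreitol, and transglutaminase activity was measured as [³H]putrescine incorporation into casein, in triplicate.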

[9] = Inhibitory dose against tracheal organ culture reversal of keratinization; type: functional; conditions: Cricetulus griseus, Trachea; read-out: ID50 (the source's name)
Method in brief: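 Retinoid-deficient hamster tracheas in organ culture, scored for reversal of keratinization. At least six cultures per retinoid concentration; ID50 by polynomial interpolation.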

[10] = species: Oryctolagus cuniculus; test: Percentage inhibition of Transglutaminase activity in rabbit at 10 nM.
Method in brief: as §2

[11] = molecular target: Cellular retinoic acid-binding protein 1 (Gallus gallus) (UniProt P40220)
[12] = (§3) Inhibition of binding of [3H]all-trans-retinoic acid to cellular retinoic acid binding protein at 3 uM compound concentration, in rat; type: functional; set-up: scale not given: the % may be the effect or the level left
Method in brief: (§4)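 CRABP partially purified from rat testis. Competition of 3 μM retinoid with [³H]-all-trans-retinoic acid, bound ligand separated by Sephadex G-25 gel filtration on 2-mL columns. Triplicate measurements.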

[13] = as §3; set-up: scale not given: the % may be the effect or the level left
Method in brief: as §4

Chain of Ornithine decarboxylase (Mus musculus) (P00860 whole entry, looked up): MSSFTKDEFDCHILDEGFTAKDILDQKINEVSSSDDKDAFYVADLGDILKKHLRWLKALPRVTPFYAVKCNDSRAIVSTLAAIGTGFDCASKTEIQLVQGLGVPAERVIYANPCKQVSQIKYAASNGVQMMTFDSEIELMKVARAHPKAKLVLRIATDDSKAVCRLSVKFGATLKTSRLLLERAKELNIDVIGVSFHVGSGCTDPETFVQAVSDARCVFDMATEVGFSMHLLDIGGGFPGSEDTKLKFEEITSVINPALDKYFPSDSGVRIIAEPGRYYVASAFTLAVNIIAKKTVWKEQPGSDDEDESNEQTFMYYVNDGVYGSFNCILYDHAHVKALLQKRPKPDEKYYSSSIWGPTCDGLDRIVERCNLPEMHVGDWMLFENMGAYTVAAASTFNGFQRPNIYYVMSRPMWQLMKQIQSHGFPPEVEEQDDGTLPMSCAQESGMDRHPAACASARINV

Compound	ID50 [1] [nM]	ID50 [2] [nM]	Cholesterol sulfate synthesis (% of control) [3] [%]	Control [4] [%]	EC50 [5] [nM]	Control [6] [%]	EC50 [7] [nM]	Control [8] [%]	IC50 [9] [nM]	Transglutaminase activity (% of control) [10] [%]	ID50 [11] [nM]	Control [12] [%]	Control [13] [%]
Cc1c(-c2ccc3c(c2)C(C)(C)CCC3(C)C)ccc2cc(C(=O)O)ccc12	66	15000	187	5	> 5000	14	3	114	0.08	47	–	–	–
C/C(=C(/C)c1ccc2c(c1)C(C)(C)CCC2(C)C)c1ccc(C(=O)O)cc1	142	1000	73	100	> 100	33	> 10	–	> 10	68	–	–	–
CC1=C(/C=C/C(C)=C/C=C/C(C)=C/C(=O)O)C(C)(C)CCC1 [TRETINOIN]	0.04	–	100	<1	1.5	5	0.1	–	0.01	15	1000	91	–
C/C(=C\c1ccc2c(c1)C(C)(C)CCC2(C)C)c1ccc(C(=O)O)cc1	0.03	1000	2	0	1.5	1	0.7	10	0.007	5	–	–	27
C/C(=C\c1ccc(C(=O)O)cc1)c1ccc2c(c1)C(C)(C)CCC2(C)C	0.03	800	6	<1	1.5	1	0.08	–	0.002	1	–	–	100
CC1(C)CCC(C)(C)c2cc3cc(-c4ccc(C(=O)O)cc4)ccc3cc21	0.07	800	13	<1	0.2	2	0.3	12	0.01	14	–	–	–
CC1(C)CCC(C)(C)c2cc(C3C[C@H]3c3ccc(C(=O)O)cc3)ccc21 (stereo not given in full)	3.2	4800	73	<1	90	2	2	130	> 0.1	23	–	–	–
Cc1cc2c(cc1-c1ccc3cc(C(=O)O)ccc3c1)C(C)(C)CCC2(C)C	0.4	4800	12	<1	> 100	2	0.5	37	0.02	11	–	–	–
CC1(C)CCC(C)(C)c2cc(-c3ccc4cc(C(=O)O)ccc4c3)ccc21	2.2	1600	15	<1	31	2	1	–	0.003	9	–	–	91
